19 molecules from ChEMBL document CHEMBL1255572, “Novel pyrimidines as acid pump antagonists (APAs)” (Bioorg Med Chem Lett, 2010) can be followed below.

Where a name gives a salt, the structure may show the parent alone.

A short description of one test: Inhibition of H+/K+/ATPase. In outline: (§1)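 Ion-leaky membrane vesicles enriched in H+/K+-ATPase prepared from pig stomach. Lyophilized vesicles in 5 mM Pipes/Tris pH 6.1 preincubated 5 min with compound at various concentrations. K+-containing or K+-free buffer then added, ATP substrate added, and incubated 30 min at 37 °C. Colorimetric reagent stopped the reaction and Pi was read at 620 nm. K+-stimulated activity is the difference between with and without K+. IC50 by Litchfield–Wilcoxon.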
Take `Cc1nc(Cc2ccc(F)cc2)nc(N2CCc3ccc(F)cc3C2C)c1C` (centres undefined): the IC50 was found to be 1240 nM.

`Cc1ccc2c(c1)CCN(c1nc(Cc3ccc(F)cc3)nc(C)c1C)C2C` (centres undefined) came in with an IC50 of 230 nM.

As to `Cc1nc(Cc2ccc(F)cc2)nc(N2CCc3ccc(Cl)cc3C2C)c1C` (centres undefined), the IC50 came out at 1630 nM.

Consider `Cc1ccc2c(c1)C(C)N(c1nc(Cc3ccc(F)cc3)nc(C)c1C)CC2` (centres undefined), for which the IC50 turned out to be 300 nM.

In turn, `Cc1ccc2c(c1)CCN(c1nc(C(F)c3ccc(F)cc3)nc(C)c1C)C2C` (centres undefined) registered an IC50 of 1130 nM.

Turning to `Cc1cccc2c1C(C)N(c1nc(Cc3ccc(F)cc3)nc(C)c1C)CC2` (centres undefined), the IC50 worked out at 700 nM.

`Cc1nc(Cc2ccc(F)cc2)nc(N2CCc3c(Cl)cccc3C2C)c1C` (centres undefined) registered an IC50 of 1990 nM.

`Cc1ccc2c(c1)CCN(c1nc(C3(c4ccc(F)cc4)CC3)nc(C)c1C)C2C` (centres undefined) came in with a concentration for half-maximal inhibition (IC50) of 1290 nM.

As for `Cc1nc(Cc2ccc(F)cc2)nc(N2CC(C)c3ccccc3C2C)c1C` (centres undefined), the IC50 amounted to 610 nM.

`Cc1nc(Nc2ccc(F)cc2)nc(N2CCc3ccccc3C2C)c1C` (centres undefined) [REVAPRAZAN HYDROCHLORIDE] had a concentration for half-maximal inhibition (IC50) of 350 nM.

For `COc1ccc2c(c1)C(C)N(c1nc(Cc3ccc(F)cc3)nc(C)c1C)CC2` (centres undefined), the midpoint of inhibition, the IC50, lay at 52 nM.

`Cc1ccc2c(c1)CCN(c1nc(C(=O)c3ccc(F)cc3)nc(C)c1C)C2C` (centres undefined) gave an IC50 of 1910 nM.

`Cc1ccc2c(c1)CCN(c1nc(C(C)(C)c3ccc(F)cc3)nc(C)c1C)C2C` (centres undefined) showed an IC50 of 1760 nM.

The molecule `Cc1nc(Cc2ccc(F)cc2)nc(N2CCc3cc(Cl)ccc3C2C)c1C` (centres undefined) showed an IC50 of 940 nM.

In the case of `COc1ccc2c(c1)CCN(c1nc(Cc3ccc(F)cc3)nc(C)c1C)C2C` (centres undefined), half-maximal inhibition (IC50) required 170 nM.

For the molecule `COc1ccc2c(c1)C(C)N(c1nc(C(=O)c3ccc(F)cc3)nc(C)c1C)CC2` (centres undefined), half-maximal inhibition (IC50) required 1120 nM.

The molecule `Cc1ccc2c(c1)CCN(c1nc(C(O)c3ccc(F)cc3)nc(C)c1C)C2C` (centres undefined) returned a half-inhibitory concentration (IC50) of 1510 nM.

A further test is described as follows: Inhibition of H+/K+/ATPase at 4 uM. An outline of the steps: as §1
Regarding `COc1ccc2c(c1)C(C)N(c1nc(C(C)(C)c3ccc(F)cc3)nc(C)c1C)CC2` (centres undefined), the inhibition came out at 34.2%.

The molecule `COc1ccc2c(c1)C(C)N(c1nc(C3(c4ccc(F)cc4)CC3)nc(C)c1C)CC2` (centres undefined) returned an inhibition of 1.4%.

A word on the IC50: it is the point on the concentration scale where inhibition reaches its midpoint. One may read the inhibition as the relative decrease from the control value, in per cent.
